Results on 19 sequences are retold here after the EternaBench riboswitch data.

As usually defined, the apparent Kd is the concentration giving half-maximal binding under the conditions of the assay.

The data set deals with MS2 coat protein. The data set is described as follows: apparent Kd, MS2 coat protein; higher = weaker binding; RNA-MaP array; tryptophan 2.4 mM where present. The procedure, abridged:
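SNAP-549-labelled MS2 coat protein, doubled from 0.7 or 1.5 nM to 3 µM, was titrated over designs transcribed by stalled E. coli RNA polymerase on Illumina sequencing-chip clusters. Titrations were run without and then with constant ligand in 100 mM Tris-HCl pH 7.5, 80 mM KCl, 4 mM MgCl2, BSA, DTT, yeast tRNA and Tween-20. The apparent Kd is the median of filtered per-cluster fits to green signal normalised to red-channel RNA signal and control-cluster median Fmax.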

Where [1] appears, read: designed as: ON switch for tryptophan, no ligand.
Setting [2] is: ligand present: tryptophan, designed as: ON switch for tryptophan.
[3] abbreviates: designed as: OFF switch for tryptophan, no ligand.
The mark [4] stands for this setting: ligand present: tryptophan, designed as: OFF switch for tryptophan.

Regarding “AGUACAUGAGGAUCACCCAUGUGCCGGUAACGAGGACCGGUACGGCCGCCACUCGAUGUACCUCAAUUUGAUUGAGAUAAGAAAA”, the “apparent Kd” value amounted to 41 nM under setting [1] and 17.4 nM under setting [2].
In the case of “GAUUAAACAUGAGGAUCACCCAUGUAUAUACGAGGACCGGUACGGCCGCCACUCGUAAACGAGUAUCCUCGAAUAAACAUGAUAA”, the “apparent Kd” value by setting is: under setting [1], 134 nM; under setting [2], 42.7 nM.
Take “UACUUGCUGACGGCCGCCACUAGAACAUGAGGAUCACCCAUGUACCCGGUCCUAAUCCUCAUGACUAGGACCGGGUCAGCAAGAU”: the “apparent Kd” value reads like this: under setting [3], 22.4 nM; under setting [4], 21.5 nM.
On to “GAUCGACAAAACGUCUAGGAAAACUAGACGCGAGGACCGGUACGGCCGCCACUCGUCCUCACAUGAGGAUCACCCAUGUACGAUC”, for which the “apparent Kd” value is, setting by setting: under setting [3], 31.5 nM; under setting [4], 177 nM.
Consider “AAAGCCACUUCGGCCGCCACUACAACAUGAGGAUCACCCAUGUACCUCGUGUACGGUCCGAGGAGUAGGACCGGGAAGUGGUGGA”, for which the “apparent Kd” value by setting is: under setting [1], 132 nM; under setting [2], 52.8 nM.
As to “AGAUGAGUCACGGCCGCCACUCACUUCAGGUUCACCCUUGGUUAACAUGAGGAUCACCCAUGUGGGAGGACCGGGUGAUGAGCAU”, the “apparent Kd” value reads like this: under setting [3], 16.2 nM; under setting [4], 12.8 nM.
Turning to “ACAUGAGGAUCACCCAUGUGUGUAAAUCCUCGAGGACCGGUACGGCCGCCACUCGAACGAGUGUAAGUUGAAUGUAACAUUCAAC”, the “apparent Kd” value turned out to be 85.5 nM under setting [1] and 33.7 nM under setting [2].
On to “UAUCGUCAGACGGCCGCCACUAGAACAUGAGGAUCACCCAUGUACCCGGUCCAUUCCUCAUUAACUAGGACCGGGUCUGACGAAU”, for which the “apparent Kd” value is, setting by setting: under setting [3], 125 nM; under setting [4], 30.2 nM.
With “CGAAUAUAGACGGCCGCCACUCUACAAACAUGAGGAUCACCCAUGUUCACAUAGAGGAAACUCAUGAGGACCGGGUCAUAGGCUU”, the “apparent Kd” value was 23.4 nM under setting [1] and 20 nM under setting [2].
For the sequence “AUAAGCUGUACCGGAAUAUCCUCAUGUAUACGAGGACCGGUACGGCCGCCACUCGAUAACAUGAGGAUCACCCAUGUAAUAAUAA”, the “apparent Kd” value amounted to 11.2 nM under setting [3] and 11.2 nM under setting [4].
For “GAUAUGGAAACAUGUCAGAUCCUUACCGGUCGAGGACCGGUACGGCCGCCACUCGAAAAUAAUAAACAUGAGGAUCACCCAUGUA”, the “apparent Kd” value runs as follows: under setting [3], 14.4 nM; under setting [4], 32 nM.
“AGCAACAAGUCGGCCGCCACUCAUAUUACAUGAGGAUCACCCAUGUUUACAUCAAGGUCAUAAUAGAGGACCGGGACAGUUGCAU”: the “apparent Kd” value came out at 34.1 nM under setting [1] and 23.7 nM under setting [2].
For “AAGCUUCGCAUAGGAAAACUAUGUGAAGCUCGAGGACCGGUACGGCCGCCACUCGUCCUCAACAUGAGGAUCACCCAUGUAAUAA”, the “apparent Kd” value by setting is: under setting [3], 22.5 nM; under setting [4], 28.2 nM.
For the sequence “AACAUACAAUAAUAGGUGGAUAUAAGGCGGCGAGGACCGGUACGGCCGCCACUCGCGUACAUGAGGAUCACCCAUGUCUGAAACU”, the “apparent Kd” value by setting is: under setting [1], 23.2 nM; under setting [2], 28.1 nM.
As for “GCAUCCUAGUCGGCCGCCACUGGUACGAACACCUUCACCCGUGUGCACAUGAGGAUCACCCAUGUUAGGACCGGGACUAGGAUGC”, the “apparent Kd” value came to 8.2 nM under setting [1] and 7.99 nM under setting [2].
With “AAUGUGAAGGCGGCCGCCACUGAUAAUAGACAUGAGGAUCACCCAUGUAUAAAUCCUCAAUAAGACAGGACCGGGCCAACUACGU”, the “apparent Kd” value reads like this: under setting [3], 105 nM; under setting [4], 125 nM.
“AUGCAGAGCACGGCCGCCACUCCAUGUAUACAUGAGGAUCACCCAUGUAAUUUGUAUUUUUUAUAGAGGACCGGGUGAAAUGCAA”: the “apparent Kd” value reads like this: under setting [1], 34.3 nM; under setting [2], 18.2 nM.
Regarding “GAGUAGAAGACGGCCGCCACUAAACAUGAGGAUCACCCAUGUCGUGAUCCGUUACCUAGAGUAGAUAGGACCGGGUCAUAUAGUC”, the “apparent Kd” value under setting [3] came out at 30.4 nM and the “apparent Kd” value under setting [4] was found to be 30.9 nM.
“GGCACAUAGUCGGCCGCCACUAGAAUAAGAAGGGAAAACAUGAGGAUCACCCAUGUAAAAGGGACUAGGACCGGGACUAUGUGCC”: the “apparent Kd” value came to 13.9 nM under setting [3] and 13 nM under setting [4].
